Screening results: PubChem, several laboratories
In the library only some 2.6% were active in any assay of this set; here they are far more common.
SENP7 block – SENP7 protease inhibition | 330,000 compounds, 1.5% hits | Q9BQF6 | inhibition, % at 5 µM | recombinant SENP7, Z-RLRGG-aminoluciferin luminescence, 40 min | AID 434973;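 active means inhibition above about 50% at the single test dose, limit read from the data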;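 further: plate controls were DMSO with enzyme for no effect and no enzyme buffer wells for full effect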
SENP8 block-1 – SENP8 (human) protease inhibition | inhibition, % at 20 µM | 360,000 compounds, 0.64% hits | Q96LD8 | recombinant SENP8, Nedd8 substrate fluorescence; in the data active means inhibition mostly above about 40%, no sharp cut-off; inactive means mostly below about 27%
Target sequence (Q96LD8 whole entry, looked up): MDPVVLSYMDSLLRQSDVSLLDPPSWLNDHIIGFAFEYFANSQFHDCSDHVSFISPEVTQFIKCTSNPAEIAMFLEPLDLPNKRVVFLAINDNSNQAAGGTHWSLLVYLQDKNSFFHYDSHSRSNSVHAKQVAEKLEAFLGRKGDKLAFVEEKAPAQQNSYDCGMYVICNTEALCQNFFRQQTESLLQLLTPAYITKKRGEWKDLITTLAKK
SENP1 FRET inh – inhibitors of human SENP1 SUMO protease catalytic domain; recombinant SENP1 catalytic domain, CyPet-SUMO1-YPet FRET cleavage; 360,000 compounds, 0.21% hits; inhibition, % at 10 µM; Q9P0U3;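 active means inhibition at least 30% at 10 µM, raw YFP signal under a set limit, fluorescence ratio 0.5 to 1.5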;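 further: 0% = enzyme with DMSO and 100% = no enzyme wells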
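Material – human SENP1 catalytic domain · Input – SENP1 enzyme, 20 pM final · Compound dosing – single concentration of 10 µM compound, 0.5% DMSO final · Timing – enzyme reaction for 50 min at room temperature, dark · Measured by – FRET fluorescence in CFP and YFP emission channels · Control set – no-enzyme wells low, DMSO-plus-enzyme wells high control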
Platelet DG rel – platelet dense granule release activity; human platelet-rich plasma, SFLLRN dense granule ATP release, luminescence; inhibition, %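 (compounds screened at 7.5 µM in platelet-rich plasma)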; 300,000 compounds, 0.22% hits;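 active means mean replicate score, as percent of positive control, at or above 50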
SENP6 block – SENP6 protease inhibition; Q9GZR1; 330,000 compounds, 1.8% hits; inhibition, % at 10 µM; Recombinant SENP6 catalytic domain, aminoluciferin luminescence; AID 2599;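 active means inhibition above about 50% at the single tested dose, limit read from the data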;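 further: plate controls were DMSO wells with enzyme for no effect and DMSO wells lacking enzyme for full effect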
Target sequence (Q9GZR1 628-1112 limits assumed): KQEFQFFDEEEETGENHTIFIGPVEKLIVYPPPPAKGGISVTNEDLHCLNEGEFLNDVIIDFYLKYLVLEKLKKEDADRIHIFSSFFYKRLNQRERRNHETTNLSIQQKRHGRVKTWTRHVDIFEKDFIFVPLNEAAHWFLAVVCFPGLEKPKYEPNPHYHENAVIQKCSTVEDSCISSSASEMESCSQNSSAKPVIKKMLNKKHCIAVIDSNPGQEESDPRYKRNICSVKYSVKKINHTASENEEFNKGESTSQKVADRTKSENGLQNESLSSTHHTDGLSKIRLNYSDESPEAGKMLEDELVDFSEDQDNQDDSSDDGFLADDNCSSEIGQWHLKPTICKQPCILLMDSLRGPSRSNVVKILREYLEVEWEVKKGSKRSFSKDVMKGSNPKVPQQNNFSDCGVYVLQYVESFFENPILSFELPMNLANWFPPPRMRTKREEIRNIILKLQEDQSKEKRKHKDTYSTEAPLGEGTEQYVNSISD
SENP8 block-2 – blocks the human protease SENP8; inhibition, % at 10 µM; 330,000 compounds, 1.2% hits; purified SENP8, Z-RLRGG-aminoluciferin cleavage, luminescence; in the data active means inhibition above about 50%
SENP8 conf – confirmation of human SENP8 protease inhibitors; 6,200 compounds, 40% hits; shares compounds with SENP7 block; Recombinant SENP8, Z-RLRGG-aminoluciferin luminescence, 60 min; AID 488912; inhibition, % at 12.5 µM;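 active means mean inhibition across replicates above about 50%, limit read from the data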
SENP6 conf – confirmation of human SENP6 protease inhibitors. recombinant SENP6, Z-RLRGG-aminoluciferin luminescence. 6,200 compounds, 58% hits. shares compounds with SENP7 block. inhibition, % at 12.5 µM
SENP7 confirm – human SENP7 inhibition, confirmed; shares compounds with SENP7 block; recombinant SENP7, Z-RLRGG-aminoluciferin luminescence, 40 min; inhibition, % at 12.5 µM; 6,200 compounds, 69% hits; AID 488917
Casp3 select – selectivity test for SENP inhibitors: human caspase-3 inhibition; shares compounds with SENP7 block; purified caspase-3, Z-DEVD-aminoluciferin luminescence, 60 min; inhibition, % at 12.5 µM; 6,200 compounds, 60% hits; AID 488918;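 active means mean inhibition above about 50%, limit read from the data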;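 further: plate controls were enzyme with DMSO for no effect and wells without caspase-3 for full effect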
Luc interf – counter-screen for SENP inhibitors: luminescence interference; shares compounds with SENP7 block; Pre-incubated SENP8/Z-RLRGG-aminoluciferin, luciferase luminescence interference; inhibition, % at 12.5 µM; 6,200 compounds, 39% hits; AID 488919;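 active means mean inhibition above about 50% when retested at one dose, limit read from the data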;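 further: plate controls were DMSO wells with completed reaction for no effect and substrate without enzyme for full effect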
Starred values were filed as active, the others as inactive; x = not tested or not shown.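 How the source made its calls, unless noted: active means mean inhibition above about 50% in the one-dose retest (limit read from the data); inactive means the rest.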

SMILES	SENP7 block	SENP8 block-1	SENP1 FRET inh	Platelet DG rel	SENP6 block	SENP8 block-2	SENP8 conf	SENP6 conf	SENP7 confirm	Casp3 select	Luc interf
CCOC(=O)c1oc2cccc(O)c2c1C	63.0*	-47.5	0.8	5.3	-13.1	50.4*	2.0	59.3*	82.5*	59.2*	64.9*
COc1ccc(C)cc1Nc1n[n+](-c2ccccc2)c(-c2ccc(NC(C)=O)cc2)s1	5.8	-7.9	4.3	1.4	-17.7	-6.2	x	x	x	x	x
COc1ccc(/C(N)=N/OC(=O)c2ccc3c(c2)OCO3)cc1	68.4*	15.5	1.0	-3.8	49.6	28.4	8.7	25.4	30.7	30.3	4.4
CN1C(=O)CSc2ccc(NC(=O)N3CCc4ccccc43)cc21	46.4	1.8	3.9	-4.2	59.2*	47.3	56.9*	53.8*	84.6*	61.8*	52.7*
O=C(Oc1ccc2ccccc2c1)c1ccccc1	-3.5	4.7	0.2	-1.6	83.4*	70.8*	73.5*	86.2*	95.1*	65.7*	69.6*
O=C(Cn1nc(C(=O)O)c2ccccc2c1=O)Nc1nc(-c2ccccc2)cs1	9.0	39.2	1.0	6.9	-25.9	-3.8	x	x	x	x	x
CCOCCn1c(CN2CCN(C(=O)c3ccco3)CC2)nc2c1c(=O)n(C)c(=O)n2C	-6.3	8.1	-0.3	8.7	-2.4	-7.5	x	x	x	x	x
O/C(=C\c1nc2ccccc2[nH]1)c1cccs1	20.4	-99.0	-14.8	0.9	60.8*	33.5	40.4	74.1*	66.0*	38.5	45.9
COc1ccc(CNC(=O)c2cccc3c(-c4cnn(C)c4)coc23)cc1OC	x	-12.0	3.4	x	x	x	x	x	x	x	x
Cc1ccc(N(C)S(=O)(=O)c2cccc(C(=O)Nc3nc4ccccc4[nH]3)c2)cc1	2.7	-53.3	1.9	4.2	-8.9	-1.9	x	x	x	x	x
O=C(Nc1cccc(C(=O)O)c1)Nc1cccc2ccccc12	2.8	-52.8	3.6	-9.0	26.8	9.4	x	x	x	x	x
CC(=O)Nc1ncc(Sc2ccc([N+](=O)[O-])cc2)s1	x	20.3	1.9	x	x	x	x	x	x	x	x
CN(Cc1ccccc1)C(=O)c1ccc(NC(=O)Cc2ccc(NC(=O)C3CCCN(C(=O)CCc4ccccc4)C3)cc2)cc1 (stereo not drawn)	x	-1.0	-0.5	x	x	x	x	x	x	x	x
CC(C)Cc1ccc(CN2C(C)C(=O)N(Cc3cn(Cc4ccco4)nn3)CCS2(=O)=O)cc1 (stereo not drawn)	x	-3.9	-15.0	x	x	x	x	x	x	x	x
COC(=O)c1ccc(N/C=C/C(=O)c2ccccc2)cc1	95.8*	-348.4	-44.3	35.6	89.5*	75.0*	-23.1	-11.4	0.6	-2.8	-1.7
CCOc1ccc(/C=C/C(=O)Oc2ccccc2)cc1	58.6*	-2.1	1.6	1.6	11.7	11.8	15.6	15.3	33.5	32.8	11.7
O=c1cc(-c2ccccc2)oc2ccc3ccccc3c12	x	6.9	1.9	x	x	x	x	x	x	x	x
O=C(Nc1cccnc1)c1cc(-c2ccccc2)on1	68.9*	9.4	1.7	-4.7	74.6*	48.3	36.5	48.7	85.6*	75.1*	31.5
O=C(CCN1C(=O)/C(=C/c2ccccc2Cl)SC1=S)N1CCCC1	-16.2	24.2	3.4	-10.6	8.7	-5.6	x	x	x	x	x
CCn1cc(C(=O)NCCCN(CC(C)C)CC(C)C)c(=O)c2cc(S(=O)(=O)N(C)C3CCCCC3)ccc21	0.7	14.5	-1.7	0.5	9.2	-3.2	x	x	x	x	x
Cc1[nH]c2ccccc2c1/C=N\NC(=O)CNc1ccc2c(c1)OCO2	-1.5	28.1	0.2	-3.5	7.7	4.8	x	x	x	x	x
CCC(C)NC(=O)C(=O)NCc1ccccn1 (stereo not drawn)	6.0	5.1	4.1	9.6	-4.1	-5.4	x	x	x	x	x
COc1cc(C(=O)NCCN2C(=O)S/C(=C\c3cccs3)C2=O)cc(OC)c1OC	64.1*	6.3	-0.2	-2.6	11.6	55.6*	2.4	4.5	8.8	6.0	-0.5
O=C(CCCN1C(=O)/C(=C\c2ccccc2)SC1=S)Nc1ccc(C(=O)O)cc1	22.8	10.0	3.2	-3.2	82.1*	65.8*	9.5	5.5	12.3	5.3	13.1
O=C(Nc1ccc2c(c1)OCCO2)c1cccs1	72.5*	28.2	0.4	17.1	76.4*	46.3	51.4*	50.0*	84.7*	80.6*	68.3*
SMILES	SENP7 block	SENP8 block-1	SENP1 FRET inh	Platelet DG rel	SENP6 block	SENP8 block-2	SENP8 conf	SENP6 conf	SENP7 confirm	Casp3 select	Luc interf
Cc1cc(COc2ccccc2)oc1C(=O)O	99.7*	20.7	1.1	-11.4	95.2*	97.4*	98.7*	99.6*	102.8*	88.5*	98.0*
Fc1ccc(COc2ccc(C(=S)N3CCCC3)cc2)cc1	40.0	11.8	1.2	5.7	62.2*	38.0	60.1*	54.2*	75.5*	46.0	28.1
O=c1[nH]c2ccccc2nc1/C=C/c1ccc(O)cc1	92.1*	-385.4	-27.4	34.5	93.0*	93.3*	96.8*	97.6*	102.0*	91.9*	82.9*
Oc1ccccc1N=N/C(=N/Nc1ccccc1O)c1ccccc1	1.0	15.3	2.5	-0.9	1.3	2.1	x	x	x	x	x
CC(=O)/C(N=Nc1ccc(SC(F)F)cc1)=C(\C)O	48.3	24.1	1.0	-0.3	66.1*	45.1	46.5	64.1*	59.9*	62.4*	39.0
Cc1ccc(NC(=O)c2ccccn2)c(Br)c1	73.1*	9.5	0.8	10.9	82.3*	72.3*	66.0*	82.8*	79.3*	64.2*	34.4
CCC(=O)Oc1ccc(C(=O)Nc2cccc(C(=O)NC(C)(C)C)c2)cc1	2.6	6.3	-1.4	-2.8	-3.4	4.3	x	x	x	x	x
CC(=O)N(C1=C(O)c2ccccc2C(=O)C1=O)C1CCCCC1	8.0	19.4	-2.8	3.0	2.7	4.8	x	x	x	x	x
N#CC1=C(N)SC(N)=C(C#N)C1c1ccnc2ccccc12	-1.7	-305.9	-17.7	6.7	1.4	-9.1	x	x	x	x	x
COc1cccc(NC(=O)Nc2nnc(COCCO)s2)c1	x	3.1	-0.9	x	x	x	x	x	x	x	x
